Measured values: ChEMBL document CHEMBL4312027, “Synthesis, characterization, and biological activity of a triphenylphosphonium-containing imidazolium salt against select bladder cancer cell lines” (Eur J Med Chem, 2020)
Calls of active or inactive are those of the source. The calls are words filed in the database; no cut-off is given here.

Tests used:
BT-549 = assay: Growth inhibition of human BT549 cells assessed as growth percent at 10 uM incubated for 48 hrs by sulforhodamine B assay relative to control; format: functional; conditions: BT-549, 48 h, read-out: Activity
SF-539 = assay: Growth inhibition of human SF539 cells assessed as growth percent at 10 uM incubated for 48 hrs by sulforhodamine B assay relative to control; format: functional; conditions: SF-539, 48 h, read-out: Activity
MOLT-4 = assay: Growth inhibition of human MOLT4 cells assessed as growth percent at 10 uM incubated for 48 hrs by sulforhodamine B assay relative to control; format: functional; conditions: MOLT-4, 48 h, read-out: Activity
UMUC3 [1] = assay: Cell cycle arrest in human UM-UC-3 cells assessed as increase in cell accumulation at sub-G1 phase at 250 to 500 uM incubated for 1 hr measured after culturing in normal medium for 24 hrs by propidium iodide/RNase staining based FACScan flow cytometry analysis; format: functional
In short: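 Seeded at 300,000 cells/well in triplicate per treatment; 24 h later exposed to 250 or 500 μM or vehicle for 1 h. After 24 h in normal media, media plus cells were collected, washed, fixed in cold 70% ethanol (4 °C, 30 min), treated with phosphate citric acid buffer, stained with PI/RNase and gated for sub-G1 by flow cytometry.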

Mus musculus [2] = assay: Induction of urothelium exfoliation in anesthetized female mouse model assessed as decrease in urothelial cell height at 750 to 1500 uM administered via intravesical instillation after bladder evacuation treated for 1 hr followed by repetition of the treatment after 24 hrs and measured at 24 hrs after final treatment by hematoxylin and eosin staining based analysis; format: organism-based; conditions: in vivo, other
In short: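 Female mice anesthetized, 1–3% isoflurane. Bladder evacuated, then 100 μL of 750 or 1500 μM in 10% DMSO/PBS (or vehicle) instilled by 24G angiocatheter. Catheter left in place for a 1 h dwell. Repeated after 24 h; mice sacrificed 24 h after final dose. Bladder histology read for urothelial height and layers.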

[3] = Toxicity in anesthetized BBN-induced bladder tumor mouse model assessed as cleaved caspase 3 level in tumor adjacent normal […] at 1500 uM administered via intravesical instillation treated for 1 hr administered as 2 doses at 24 hrs interval and measured at 24 hrs after final treatment by hematoxylin and eosin staining based immunohistochemical analysis; conditions: in vivo, other
In short: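 Bladder tumors induced with 0.05% BBN in drinking water and confirmed by excretory μCT urography. Anesthetized (isoflurane) mice given intravesical 1500 μM or vehicle by catheter. Two 1 h doses 24 h apart. Females received 100 μL in 10% DMSO/PBS; males received doubled concentration in 50 μL of 20% DMSO/PBS. Bladder immunohistology for cleaved caspase-3.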

UMUC3 [4] = assay: Anticlonogenic activity against human UM-UC-3 cells assessed as no colony formation at 250 to 500 uM incubated for 1 hr measured after culturing in normal medium for 10 days by crystal violet staining assay; format: functional, cell-based
In short: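 Cells seeded at 500/well, treated 24 h later with 250 or 500 μM drug or vehicle for 1 h. Cells were then grown in normal media for 10 days, stained with 0.5% crystal violet in 20% MeOH/water at 4 °C for 5 min, washed, dried and imaged. Run in triplicate.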

RT-112 [5] = assay: Mito-toxicity in mitochondria isolated from human RT112 cells assessed as increase in cytochrome C release at 200 uM incubated for 1 hr and measured after 4 hrs incubation in preservative buffer by Western blot analysis; format: functional
In short: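 Mitochondria isolated from 20 million RT112 cells with a kit. Exposed to 200 μM, 100 μM CCCP or 10% DMSO for 1 h at 37 °C, then kept in mitochondria preservative buffer at 37 °C. Spun after 1 h and 4 h into supernatant and pellet; pellet lysed. Cytochrome c in each fraction detected by western blot.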

RPMI-8226 = assay: Growth inhibition of human RPMI8226 cells assessed as growth percent at 10 uM incubated for 48 hrs by sulforhodamine B assay relative to control; format: functional; conditions: RPMI-8226, 48 h, read-out: Activity
RT-112 [6] = assay: Induction of apoptosis in human RT112 cells assessed as increase in PARP cleavage at 500 uM incubated for 1 hr measured at 24 hrs after treatment by Western blot analysis; format: functional, cell-based
In short: (§1)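 RT112 seeded 300,000/well; after 24 h, 250 or 500 μM or vehicle. Cells plus floating debris harvested immediately or 24 h after treatment, lysed in RIPA with protease inhibitors. About 30 μg protein heated 10 min at 95 °C with DTT, run on SDS-PAGE. Immunoblotted for PARP and caspase 9, Ran as loading control, ECL detection.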

PC-3 = assay: Growth inhibition of human PC3 cells assessed as growth percent at 10 uM incubated for 48 hrs by sulforhodamine B assay relative to control; format: functional; conditions: PC-3, 48 h, read-out: Activity
RT-4 [7] = assay: Growth inhibition of human RT4 cells at 500 uM by Celltiter-Glo luminescent cell viability assay; format: functional, cell-based; conditions: TDE = time-dependent effect
In short: (§2)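 Cells seeded 10000/well, 24 h, then exposed in ATCC-recommended medium to 62.5–2000 μM (two-fold steps) or vehicle for the set time (5–60 min), then normal medium. After 24 h, plates equilibrated 30 min at room temperature, CellTiter-Glo added, 2 min at room temperature, luminescence read. Survival relative to vehicle control; quadruplicate.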

786-0 = assay: Growth inhibition of human 786-0 cells assessed as growth percent at 10 uM incubated for 48 hrs by sulforhodamine B assay relative to control; format: functional; conditions: 786-0, 48 h, read-out: Activity
RT-4 [8] = assay: Growth inhibition of human RT4 cells at 500 uM measured after 1 hr by Celltiter-Glo luminescent cell viability assay relative to control; format: functional; conditions: RT-4, 1 h, read-out: GI; in short: as §2
EKVX = assay: Growth inhibition of human EKVX cells assessed as growth percent at 10 uM incubated for 48 hrs by sulforhodamine B assay relative to control; format: functional; conditions: read-out: Activity
NCI-H322M = assay: Growth inhibition of human NCI-H322M cells assessed as growth percent at 10 uM incubated for 48 hrs by sulforhodamine B assay relative to control; format: functional; conditions: read-out: Activity
Mus musculus [9] = assay: Antitumor activity against anesthetized BBN-induced bladder tumor mouse model assessed as increase in cleaved caspase 3 level in necrotic region at 1500 uM administered via intravesical instillation treated for 1 hr administered as 2 doses at 24 hrs interval and measured at 24 hrs after final treatment by hematoxylin and eosin staining based immunohistochemical analysis; format: functional, organism-based
K562 = assay: Growth inhibition of human K562 cells assessed as growth percent at 10 uM incubated for 48 hrs by sulforhodamine B assay relative to control; format: functional; conditions: K562, 48 h, read-out: Activity
ACHN = assay: Growth inhibition of human ACHN cells assessed as growth percent at 10 uM incubated for 48 hrs by sulforhodamine B assay relative to control; format: functional; conditions: read-out: Activity
RT-112 [10] = assay: Induction of apoptosis in human RT112 cells assessed as caspase 9 cleavage at 500 uM incubated for 1 hr and measured immediately after treatment by Western blot analysis; format: functional, cell-based; in short: as §1
MDA-MB-231 = assay: Growth inhibition of human MDA-MB-231 cells assessed as growth percent at 10 uM incubated for 48 hrs by sulforhodamine B assay relative to control; format: functional; conditions: MDA-MB-231, 48 h, read-out: Activity
TK-10 = assay: Growth inhibition of human TK10 cells assessed as growth percent at 10 uM incubated for 48 hrs by sulforhodamine B assay relative to control; format: functional; conditions: TK-10, 48 h, read-out: Activity
SK-OV-3 = assay: Growth inhibition of human SKOV3 cells assessed as growth percent at 10 uM incubated for 48 hrs by sulforhodamine B assay relative to control; format: functional; conditions: SK-OV-3, 48 h, read-out: Activity

[Br-].[Br-].c1ccc([P+](CCCc2n(Cc3ccc4ccccc4c3)c3ccccc3[n+]2Cc2ccc3ccccc3c2)(c2ccccc2)c2ccccc2)cc1
growth at 10 µM (BT-549): 68.1%
growth at 10 µM (SF-539): 36.8%
growth at 10 µM (MOLT-4): 57.6%
Activity (UMUC3 [1]): Active
Activity (Mus musculus [2]): Non-Toxic
Activity [3]: Non-Toxic
inhibition (UMUC3 [4]): Active
Activity (RT-112 [5]): Active
growth at 10 µM (RPMI-8226): 6.9%
Activity (RT-112 [6]): Active
growth at 10 µM (PC-3): 67.5%
growth inhibition (GI) (RT-4 [7]): Tde
growth at 10 µM (786-0): 70.8%
inhibition of growth at 500 µM (RT-4 [8]): 100%
growth at 10 µM (EKVX): 59.4%
growth at 10 µM (NCI-H322M): 63.8%
Activity (Mus musculus [9]): Active
growth at 10 µM (K562): 23.7%
growth at 10 µM (ACHN): 81.4%
Activity (RT-112 [10]): inactive
growth at 10 µM (MDA-MB-231): 51%
growth at 10 µM (TK-10): 89.2%
growth at 10 µM (SK-OV-3): 84.5%
